Measured values taken from ChEMBL document CHEMBL1124249 (J Med Chem, 1988).

Legend:
[1] = biological target: Delta-type opioid receptor (Rattus norvegicus, UniProt P33533); experiment: Inhibition of [3H]DTLET binding torat brain membrane Opioid receptor delta 1
Cavia porcellus = species on record: Cavia porcellus; experiment: Inhibitory potency evaluated against electrically evoked contractions of guinea pig ileum; format: functional, organism-based
Method in brief: (§1)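 Electrically stimulated twitch of isolated guinea pig ileum (μ assay). IC50 is the concentration giving half-maximal twitch inhibition, taken from six to eight computed log dose-response curves with six concentrations each. [Met]enkephalin IC50 was run on the same preparation. Each IC50 was corrected by the ratio of the mean of all [Met]enkephalin IC50s to that assay's [Met]enkephalin IC50.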

Mus musculus = species on record: Mus musculus; experiment: Inhibitory potency evaluated against electrically evoked contractions of mouse vas deferens; format: functional, organism-based
Method in brief: as §1, with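 “mouse vas deferens (δ” for “guinea pig ileum (μ”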

Mu-type opioid receptor = Mu-type opioid receptor (Rattus norvegicus, UniProt P33535); experiment: Inhibition of [3H]DAGO binding to rat brain membrane Opioid receptor mu 1
Chain of Mu-type opioid receptor (P33535 whole entry): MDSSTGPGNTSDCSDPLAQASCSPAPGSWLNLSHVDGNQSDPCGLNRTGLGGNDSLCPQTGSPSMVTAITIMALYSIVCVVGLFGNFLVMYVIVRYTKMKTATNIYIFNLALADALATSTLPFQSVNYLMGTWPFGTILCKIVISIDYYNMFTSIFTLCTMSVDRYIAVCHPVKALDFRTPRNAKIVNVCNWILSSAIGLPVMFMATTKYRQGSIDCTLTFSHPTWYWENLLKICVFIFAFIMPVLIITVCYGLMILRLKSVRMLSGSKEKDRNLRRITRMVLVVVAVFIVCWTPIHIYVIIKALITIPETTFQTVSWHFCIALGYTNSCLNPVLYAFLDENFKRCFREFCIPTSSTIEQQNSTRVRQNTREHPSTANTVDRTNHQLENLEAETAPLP

[2] = Ratio of IC50 for MVD to GPI; format: functional

Chain of Delta-type opioid receptor (P33533 whole entry): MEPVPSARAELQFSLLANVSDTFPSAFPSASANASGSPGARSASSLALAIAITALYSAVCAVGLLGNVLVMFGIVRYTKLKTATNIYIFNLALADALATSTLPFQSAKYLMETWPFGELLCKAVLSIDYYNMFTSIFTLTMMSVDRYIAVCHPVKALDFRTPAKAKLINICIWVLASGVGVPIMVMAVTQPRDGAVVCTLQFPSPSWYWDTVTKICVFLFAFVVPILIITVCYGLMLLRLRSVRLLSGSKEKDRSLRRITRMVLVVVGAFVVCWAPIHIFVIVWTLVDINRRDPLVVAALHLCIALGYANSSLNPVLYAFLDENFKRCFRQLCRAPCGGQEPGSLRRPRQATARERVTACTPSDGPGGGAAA

| SMILES | Ki [1] [nM] | IC50 (Cavia porcellus) [nM] | IC50 (Mus musculus) [nM] | Ki (Mu-type opioid receptor) [nM] | Ratio [2] |
| --- | --- | --- | --- | --- | --- |
| CC(C)C[C@H](NC(=O)[C@H](Cc1ccccc1)NC(=O)CNC(=O)[C@@H](COCc1ccccc1)NC(=O)[C@@H](N)Cc1ccc(O)cc1)C(=O)N[C@H](C(=O)O)[C@@H](C)O | 1.47 | 83.3 | 0.35 | 42.1 | 0.0042 |
| CC(C)C[C@H](NC(=O)[C@H](Cc1ccccc1)NC(=O)CNC(=O)[C@@H](CO)NC(=O)[C@@H](N)Cc1ccc(O)cc1)C(=O)N[C@H](C(=O)O)[C@@H](C)O |  | 406 | 0.4 |  | 0.001 |
| CC(C)C[C@H](NC(=O)[C@H](Cc1ccccc1)NC(=O)CNC(=O)[C@@H](NC(=O)[C@@H](N)Cc1ccc(O)cc1)[C@@H](C)O)C(=O)N[C@H](C(=O)O)[C@@H](C)O | 1.35 | 460 | 0.15 | 23.3 | 0.0003 |
| CC(C)C[C@H](NC(=O)[C@H](Cc1ccccc1)NC(=O)CNC(=O)[C@@H](CO)NC(=O)[C@@H](N)Cc1ccc(O)cc1)C(=O)N[C@H](C(=O)O)[C@@H](C)OC(C)(C)C | 6.35 | 202 | 0.84 | 185 | 0.0041 |
| CC(C)C[C@H](NC(=O)[C@H](Cc1ccccc1)NC(=O)CNC(=O)[C@@H](COC(C)(C)C)NC(=O)[C@@H](N)Cc1ccc(O)cc1)C(=O)N[C@H](C(=O)O)[C@@H](C)O | 6.14 | 1800 | 1.07 | 374 | 0.0006 |
| CC(C)C[C@H](NC(=O)[C@H](Cc1ccccc1)NC(=O)CNC(=O)[C@@H](COC(C)(C)C)NC(=O)[C@@H](N)Cc1ccc(O)cc1)C(=O)N[C@H](C(=O)O)[C@@H](C)OC(C)(C)C | 4.68 | 2790 | 0.6 | 475 | 0.00021 |
| CC(C)C[C@H](NC(=O)[C@H](Cc1ccccc1)NC(=O)CNC(=O)[C@H](NC(=O)[C@@H](N)Cc1ccc(O)cc1)[C@@H](C)OC(C)(C)C)C(=O)N[C@H](C(=O)O)[C@@H](C)O | 866 | 11400 | 1190 | 4500 | 0.1 |
| CSCC[C@H](NC(=O)[C@H](Cc1ccccc1)NC(=O)CNC(=O)CNC(=O)[C@@H](N)Cc1ccc(O)cc1)C(=O)O |  | 200 | 13 |  |  |
| CC(C)C[C@H](NC(=O)[C@H](Cc1ccccc1)NC(=O)CNC(=O)[C@@H](NC(=O)[C@@H](N)Cc1ccc(O)cc1)[C@@H](C)O)C(=O)N[C@H](C(=O)O)[C@@H](C)OC(C)(C)C | 3.1 | 204 | 0.75 | 64.6 | 0.0037 |
| CC(C)C[C@H](NC(=O)[C@H](Cc1ccccc1)NC(=O)CNC(=O)[C@@H](NC(=O)[C@@H](N)Cc1ccc(O)cc1)[C@@H](C)OC(C)(C)C)C(=O)N[C@H](C(=O)O)[C@@H](C)O | 13000 |  |  | > 100000 |  |
